# From ChEMBL document CHEMBL4177626, “Synthesis and anti-HCV activity of a series of β-d-2'-deoxy-2'-dibromo nucleosides and their corresponding phosphoramidate prodrugs” (Bioorg Med Chem Lett, 2017)
# pEC50: −log10 of the molar value. Calls of active or inactive are those of the source. The rule behind the calls is not given here.
# What was measured:
# Hepatitis C virus = assay: Antiviral activity against HCV genotype 1b infected in human HuH7 cells assessed as inhibition of viral RNA replication after 5 days by RT-PCR method; type: functional, organism-based, Hepacivirus hominis; conditions: Huh-7, 120 h
# In short: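 Subgenomic HCV genotype 1b replicon in Huh-7 cells. Inhibition of replicon RNA replication was measured by extracting and amplifying HCV RNA. Cellular ribosomal RNA was extracted and amplified at the same time, as a parallel cytotoxicity read-out.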
# Huh-7 = assay: Cytotoxicity against human HuH7 cells assessed as reduction in cell viability by MTT assay; type: cell-based
# PBMC = assay: (§1) Cytotoxicity against human PBMC assessed as reduction in cell viability after 6 days by trypan blue exclusion assay; type: cell-based; conditions: pbmc, 144 h
# CCRF-CEM = assay: (§2) Cytotoxicity against human CEM cells assessed as reduction in cell viability after 6 days by trypan blue exclusion assay; type: cell-based; conditions: ccrf-cem, 144 h
# Vero = assay: (§3) Cytotoxicity against African green monkey Vero cells assessed as reduction in cell viability after 6 days by trypan blue exclusion assay; type: cell-based; conditions: chlorocebus sabaeus, vero, 144 h
# West Nile virus = assay: Antiviral activity against West Nile virus up to 10 uM; type: functional, organism-based
# Dengue virus = assay: Antiviral activity against Dengue virus up to 10 uM; type: functional, organism-based
# Chikungunya virus = assay: Antiviral activity against Chikungunya virus up to 10 uM; type: functional, organism-based
# [1] = tested on: Respiratory syncytial virus; assay: Antiviral activity against Respiratory syncytial virus up to 10 uM; type: functional, organism-based
# [2] = tested on: unidentified influenza virus; assay: Antiviral activity against Influenza virus up to 10 uM; type: functional, organism-based
# Ebolavirus = assay: Antiviral activity against Ebolavirus up to 10 uM; type: functional
# Norovirus = assay: Antiviral activity against Norovirus up to 10 uM; type: functional, organism-based
# [3] = tested on: Human immunodeficiency virus; assay: Antiviral activity against Human immunodeficiency virus up to 10 uM; type: functional, organism-based
# [4] = as §1; type: cell-based; conditions: PBMC
# [5] = as §2; type: cell-based, CCRF-CEM; conditions: CEM cells
# [6] = as §3; type: cell-based; conditions: chlorocebus sabaeus, Vero cells
Structure (SMILES),pEC50 (Hepatitis C virus),CC50 (Huh-7) [µM],CC50 (PBMC) [µM],CC50 (CCRF-CEM) [µM],CC50 (Vero) [µM],Activity (West Nile virus),Activity (Dengue virus),Activity (Chikungunya virus),Activity [1],Activity [2],Activity (Ebolavirus),Activity (Norovirus),Activity [3],EC90 (Hepatitis C virus) [µM],CC50 at 144 h [4] [µM],CC50 at 144 h [5] [µM],CC50 at 144 h [6] [µM]
CC(C)OC(=O)[C@H](C)N[P@](=O)(OC[C@H]1O[C@@H](n2cnc3c(N)ncnc32)C(Br)(Br)[C@@H]1O)Oc1ccccc1,< 5.00,> 10,57,33,60,inactive,inactive,inactive,inactive,inactive,inactive,inactive,inactive,,,,
"Nc1nc2c(ncn2[C@@H]2O[C@H](CO)C(O)C2(Br)Br)c(=O)[nH]1 (single isomer, unassigned)",< 5.00,> 10,> 100,> 100,> 100,inactive,inactive,inactive,inactive,inactive,inactive,inactive,inactive,> 10,,,
CC(C)OC(=O)[C@H](C)N[P@](=O)(OC[C@H]1O[C@@H](n2cnc3c(=O)[nH]c(N)nc32)C(Br)(Br)[C@@H]1O)Oc1ccccc1,< 5.00,> 10,> 100,34,> 100,inactive,inactive,inactive,inactive,inactive,inactive,inactive,inactive,,,,
"O=c1ccn([C@@H]2O[C@H](CO)C(O)C2(Br)Br)c(=O)[nH]1 (single isomer, unassigned)",< 4.48,> 33,> 100,> 100,> 100,inactive,inactive,inactive,inactive,inactive,inactive,inactive,inactive,> 33,,,
CC(C)OC(=O)[C@H](C)N[P@](=O)(OC[C@H]1O[C@@H](n2ccc(=O)[nH]c2=O)C(Br)(Br)[C@@H]1O)Oc1ccccc1,5.82,> 10,> 100,95,> 100,inactive,inactive,inactive,inactive,inactive,inactive,inactive,inactive,2.7,,,
"Nc1ncnc2c1ncn2[C@@H]1O[C@H](CO)C(O)C1(Br)Br (single isomer, unassigned)",< 5.00,> 10,> 100,> 100,> 100,inactive,inactive,inactive,inactive,inactive,inactive,inactive,inactive,> 10,,,
CC(C)OC(=O)[C@H](C)N[P@](=O)(OC[C@H]1O[C@@H](n2ccc(=O)[nH]c2=O)[C@](C)(F)[C@@H]1O)Oc1ccccc1 [SOFOSBUVIR],6.70,> 10,,,,,,,,,,,,0.5,> 100,> 100,> 100
CC(C)OC(=O)[C@H](C)N[P@](=O)(OC[C@H]1O[C@@H](n2ccc(N)nc2=O)C(Br)(Br)[C@@H]1O)Oc1ccccc1,< 5.00,> 10,> 100,73,> 100,inactive,inactive,inactive,inactive,inactive,inactive,inactive,inactive,> 10,,,
"Nc1ccn([C@@H]2O[C@H](CO)C(O)C2(Br)Br)c(=O)n1 (single isomer, unassigned)",< 5.00,> 10,> 100,82,> 100,inactive,inactive,inactive,inactive,inactive,inactive,inactive,inactive,,,,
